Measured values as given in ChEMBL document CHEMBL1148324 (J Med Chem, 2004).

Legend:
[1] = target: T1, Sulfonylurea receptors; K-ATP channels (Homo sapiens, UniProt O60706+Q09428+Q14654+Q15842); assay: (§1) Evaluated for K-ATP activity in terms of change in membrane potential through guinea pig bladder assay; format: functional, Cavia porcellus; settings: target entry is the homologue from another species
[2] = target: T1, Sulfonylurea receptors; K-ATP channels; assay: Evaluated for K-ATP activity in terms of stable twitch response through field-stimulated landrace pig detrusor assay; format: functional, Sus scrofa; settings: target entry is the homologue from another species
[3] = target: T1, Sulfonylurea receptors; K-ATP channels; assay: Evaluated for K-ATP activity as in vitro bladder relaxation in spontaneous Landrace pig detrusor strips (SLPD); format: functional, Sus scrofa; settings: target entry is the homologue from another species
Outline: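 Bladder strips taken near the trigonal region of Landrace pig bladder, contracting spontaneously (myogenic, no cholinergic component). Test agents added at increasing concentrations; the read-out is the reduction in area under the contraction curve.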

[4] = Selectivity expressed as the ratio of pEC50 (SLPD) and pEC50 (FSLPD); format: functional
[5] = target: Sulfonylurea receptors; K-ATP channels (UniProt Q14654+O60706+Q09428+Q15842); assay: as §1; format: functional, Cavia porcellus; settings: target entry is the homologue from another species
Sus scrofa [6] = species: Sus scrofa; assay: Evaluated for change in heart rate from baseline at a plasma concentration of 1.9 nM in pigs; format: functional
Outline: (§2)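 Conscious female Landrace/Yorkshire swine (~12 weeks, 14–20 kg), urethra obstructed with a 7.5 mm silver omega ring, telemeterized, held in a restraint cage with ear venous catheters. After a 30 min baseline, increasing doses are given i.v. (3 min infusion) at 30 min intervals. Plasma is sampled 15 min after each dose for LC/MS. MAP and HR are averaged in 5 min bins over each 30 min period, expressed as % change from baseline; n = 2–4.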

Sus scrofa [7] = species: Sus scrofa; assay: Evaluated for change in heart rate from baseline at a plasma concentration of 24 nM in pigs; format: functional; outline: as §2
Sus scrofa [8] = species: Sus scrofa; assay: Evaluated for change in heart rate from baseline at a plasma concentration of 95 nM in pigs; format: functional; outline: as §2
Sus scrofa [9] = species: Sus scrofa; assay: Evaluated for change in mean arterial pressure from baseline at a plasma concentration of 1.9 nM in pigs; format: functional; outline: as §2
Sus scrofa [10] = species: Sus scrofa; assay: Evaluated for change in mean arterial pressure from baseline at a plasma concentration of 24 nM in pigs; format: functional; outline: as §2
Sus scrofa [11] = species: Sus scrofa; assay: Evaluated for change in mean arterial pressure from baseline at a plasma concentration of 95 nM in pigs; format: functional; outline: as §2
[12] = target: T1, Sulfonylurea receptors; K-ATP channels; assay: Evaluated for K-ATP activity as stable twitch response through field-stimulated landrace pig detrusor assay (FSLPD); format: functional, Sus scrofa; settings: target entry is the homologue from another species

Sequence of Sulfonylurea receptors; K-ATP channels (UniProt Q14654+O60706+Q09428+Q15842) (Q14654 whole entry): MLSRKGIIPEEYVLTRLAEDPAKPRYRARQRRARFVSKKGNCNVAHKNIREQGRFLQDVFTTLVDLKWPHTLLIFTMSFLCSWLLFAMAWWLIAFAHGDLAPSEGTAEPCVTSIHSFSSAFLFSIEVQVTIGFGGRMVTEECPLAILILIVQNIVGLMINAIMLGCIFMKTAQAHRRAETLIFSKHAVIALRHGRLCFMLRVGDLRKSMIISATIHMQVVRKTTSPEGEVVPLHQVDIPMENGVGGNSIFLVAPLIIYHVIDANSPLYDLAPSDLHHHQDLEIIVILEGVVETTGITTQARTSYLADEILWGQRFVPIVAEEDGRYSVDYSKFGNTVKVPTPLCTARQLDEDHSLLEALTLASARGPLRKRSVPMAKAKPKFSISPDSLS
Sequence of Sulfonylurea receptors; K-ATP channels (UniProt Q14654+O60706+Q09428+Q15842) (O60706 whole entry): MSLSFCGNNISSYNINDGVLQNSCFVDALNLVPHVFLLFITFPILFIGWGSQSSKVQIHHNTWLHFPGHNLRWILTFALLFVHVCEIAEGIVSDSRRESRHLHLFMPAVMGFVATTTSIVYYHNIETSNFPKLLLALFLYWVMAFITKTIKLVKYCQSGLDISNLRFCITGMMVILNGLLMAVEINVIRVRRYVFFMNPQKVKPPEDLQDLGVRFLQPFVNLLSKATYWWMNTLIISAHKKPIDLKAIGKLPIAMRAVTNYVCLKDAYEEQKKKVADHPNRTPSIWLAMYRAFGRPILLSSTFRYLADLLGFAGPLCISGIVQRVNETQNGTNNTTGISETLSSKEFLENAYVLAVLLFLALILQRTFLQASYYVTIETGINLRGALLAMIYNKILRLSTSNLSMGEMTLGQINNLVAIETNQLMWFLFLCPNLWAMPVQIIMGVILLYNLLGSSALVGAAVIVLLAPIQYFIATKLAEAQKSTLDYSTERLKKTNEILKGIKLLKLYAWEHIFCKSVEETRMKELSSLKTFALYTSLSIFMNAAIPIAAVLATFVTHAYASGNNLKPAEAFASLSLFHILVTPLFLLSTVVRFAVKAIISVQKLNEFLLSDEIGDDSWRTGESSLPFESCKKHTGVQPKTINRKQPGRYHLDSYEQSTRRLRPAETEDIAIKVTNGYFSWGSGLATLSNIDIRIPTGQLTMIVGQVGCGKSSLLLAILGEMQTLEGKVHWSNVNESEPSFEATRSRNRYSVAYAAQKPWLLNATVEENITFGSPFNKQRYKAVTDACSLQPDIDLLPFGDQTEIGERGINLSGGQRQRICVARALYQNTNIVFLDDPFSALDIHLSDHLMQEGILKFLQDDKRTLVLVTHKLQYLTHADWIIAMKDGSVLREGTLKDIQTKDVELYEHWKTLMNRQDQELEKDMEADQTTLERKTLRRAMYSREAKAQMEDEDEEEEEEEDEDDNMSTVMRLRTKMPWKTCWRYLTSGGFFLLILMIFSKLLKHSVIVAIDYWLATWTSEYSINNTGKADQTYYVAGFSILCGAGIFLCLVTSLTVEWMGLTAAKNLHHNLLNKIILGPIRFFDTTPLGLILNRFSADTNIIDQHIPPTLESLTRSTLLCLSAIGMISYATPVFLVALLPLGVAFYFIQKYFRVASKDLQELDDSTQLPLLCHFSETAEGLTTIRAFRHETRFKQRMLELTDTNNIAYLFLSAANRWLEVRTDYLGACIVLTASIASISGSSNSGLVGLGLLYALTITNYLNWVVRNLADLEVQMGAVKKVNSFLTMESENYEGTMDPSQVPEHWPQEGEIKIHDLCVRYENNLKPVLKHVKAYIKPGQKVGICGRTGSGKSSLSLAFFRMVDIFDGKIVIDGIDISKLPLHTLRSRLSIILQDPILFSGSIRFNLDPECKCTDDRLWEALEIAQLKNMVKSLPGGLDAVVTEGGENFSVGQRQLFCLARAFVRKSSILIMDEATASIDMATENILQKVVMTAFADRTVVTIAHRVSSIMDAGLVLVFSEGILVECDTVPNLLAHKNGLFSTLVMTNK
Sequence of Sulfonylurea receptors; K-ATP channels (UniProt Q14654+O60706+Q09428+Q15842) (Q09428 whole entry): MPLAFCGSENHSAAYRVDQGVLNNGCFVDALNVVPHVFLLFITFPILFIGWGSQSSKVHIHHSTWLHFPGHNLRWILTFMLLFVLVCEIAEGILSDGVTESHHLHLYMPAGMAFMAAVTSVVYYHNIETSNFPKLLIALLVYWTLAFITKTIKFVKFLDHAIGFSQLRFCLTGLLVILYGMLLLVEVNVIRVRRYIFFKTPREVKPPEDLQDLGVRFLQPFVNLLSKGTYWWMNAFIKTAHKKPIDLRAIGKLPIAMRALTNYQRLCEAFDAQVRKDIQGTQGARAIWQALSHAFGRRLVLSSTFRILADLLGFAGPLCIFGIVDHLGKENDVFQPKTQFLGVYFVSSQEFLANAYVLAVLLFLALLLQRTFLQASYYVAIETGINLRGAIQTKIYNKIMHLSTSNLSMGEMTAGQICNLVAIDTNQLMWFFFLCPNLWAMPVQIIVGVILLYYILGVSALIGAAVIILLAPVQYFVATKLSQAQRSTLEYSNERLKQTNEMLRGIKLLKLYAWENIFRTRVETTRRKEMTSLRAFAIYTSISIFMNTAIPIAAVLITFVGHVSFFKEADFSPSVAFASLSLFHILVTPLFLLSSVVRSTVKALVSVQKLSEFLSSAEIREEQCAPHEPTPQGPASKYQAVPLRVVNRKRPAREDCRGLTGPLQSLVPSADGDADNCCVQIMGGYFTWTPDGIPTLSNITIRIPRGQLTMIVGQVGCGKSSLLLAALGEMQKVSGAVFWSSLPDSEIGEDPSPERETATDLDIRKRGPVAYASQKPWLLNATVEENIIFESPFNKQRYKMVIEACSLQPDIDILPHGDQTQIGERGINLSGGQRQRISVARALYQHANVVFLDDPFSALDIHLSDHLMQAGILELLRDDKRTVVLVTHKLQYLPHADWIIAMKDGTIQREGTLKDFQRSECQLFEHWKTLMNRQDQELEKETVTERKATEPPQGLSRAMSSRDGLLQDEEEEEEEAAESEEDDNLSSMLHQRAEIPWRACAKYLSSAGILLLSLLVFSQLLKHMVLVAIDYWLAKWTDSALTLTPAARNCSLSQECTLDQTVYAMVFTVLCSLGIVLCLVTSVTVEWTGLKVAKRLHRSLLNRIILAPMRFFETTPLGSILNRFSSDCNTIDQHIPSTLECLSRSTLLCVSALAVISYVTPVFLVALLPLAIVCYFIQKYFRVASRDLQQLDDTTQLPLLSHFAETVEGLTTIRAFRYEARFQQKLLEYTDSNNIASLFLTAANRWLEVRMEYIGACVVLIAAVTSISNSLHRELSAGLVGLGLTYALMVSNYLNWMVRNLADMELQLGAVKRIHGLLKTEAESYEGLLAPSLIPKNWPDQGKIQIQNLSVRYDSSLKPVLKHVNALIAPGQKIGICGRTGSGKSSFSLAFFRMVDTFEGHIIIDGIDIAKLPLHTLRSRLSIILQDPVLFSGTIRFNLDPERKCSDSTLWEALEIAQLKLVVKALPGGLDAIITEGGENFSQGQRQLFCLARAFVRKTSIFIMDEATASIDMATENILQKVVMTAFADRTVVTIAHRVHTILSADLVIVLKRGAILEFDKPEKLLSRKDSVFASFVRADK
Sequence of Sulfonylurea receptors; K-ATP channels (UniProt Q14654+O60706+Q09428+Q15842) (Q15842 whole entry): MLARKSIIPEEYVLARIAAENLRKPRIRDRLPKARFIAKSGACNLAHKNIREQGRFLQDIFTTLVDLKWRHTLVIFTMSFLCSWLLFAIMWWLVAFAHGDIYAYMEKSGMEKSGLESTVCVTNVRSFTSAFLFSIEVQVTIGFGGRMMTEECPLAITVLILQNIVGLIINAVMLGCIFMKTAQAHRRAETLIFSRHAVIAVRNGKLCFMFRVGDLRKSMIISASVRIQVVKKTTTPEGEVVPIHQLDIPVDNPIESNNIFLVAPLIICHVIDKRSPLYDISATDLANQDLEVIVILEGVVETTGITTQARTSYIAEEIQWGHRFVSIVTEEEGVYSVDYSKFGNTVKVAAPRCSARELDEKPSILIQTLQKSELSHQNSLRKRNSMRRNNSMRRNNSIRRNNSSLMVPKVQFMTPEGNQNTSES

SMILES | EC50 [1] | EC50 [2] | other results
Cc1ccc([C@H]2C3=C(CCCC3=O)NC3=C2S(=O)(=O)CC3)cc1[N+](=O)[O-] | 282 nM | 537 nM | 
CCc1cc(C#N)ccc1Nc1c(N[C@H](C)C(C)(C)C)c(=O)c1=O | 251 nM | 676 nM | EC50 [3]: 102 nM; Selectivity [4]: 6.6
O=C1CCCC2=C1[C@H](c1ccc(Cl)c(Br)c1)C1=C(CCS1(=O)=O)N2 | 25.7 nM | 724 nM | 
CC1(C)CCC2=C(C1=O)[C@H](c1ccc(F)c(Br)c1)C1=C(CCS1(=O)=O)N2 | 83.2 nM | 5620 nM | 
O=C1CCC2=C1C(c1csc([N+](=O)[O-])c1)C1=C(CCS1(=O)=O)N2 (configuration not stated) | 240 nM | 661 nM | 
Cc1ccc([C@H]2C3=C(CCCC3=O)NC3=C2S(=O)(=O)CC3)cc1S(C)(=O)=O | > 10000 nM |  | 
O=C1CCC2=C1C(c1ccc([N+](=O)[O-])s1)C1=C(CCS1(=O)=O)N2 (configuration not stated) |  | 479 nM | Log EC50 [5]: -6.82
N#Cc1cccc([C@H]2C3=C(CCCC3=O)NC3=C2S(=O)(=O)CC3)c1 | 5890 nM | 12900 nM | 
N#Cc1cccc(C2C3=C(CCCC3=O)NC3=C2C(=O)CCC3)c1 |  | 9770 nM | 
N#Cc1ccnc(C2C3=C(CCC3=O)NC3=C2S(=O)(=O)CC3)c1 (configuration not stated) | > 10000 nM |  | 
CC1(C)CC(=O)C2=C(C1)NC1=C([C@H]2c2ccc(F)c(Br)c2)S(=O)(=O)CC1 | 7080 nM |  | 
O=C1CCC2=C1C(c1cc(Br)cs1)C1=C(CCS1(=O)=O)N2 (configuration not stated) | 741 nM |  | 
O=C1CCCC2=C1[C@H](c1cc(Br)c(F)cc1O)C1=C(CCS1(=O)=O)N2 | 209 nM | 676 nM | 
CC1=C(C#N)C(c2ccc(F)c(Br)c2)C2=C(CCS2(=O)=O)N1 (configuration not stated) | 27.5 nM |  | 
CCc1ccc([C@H]2C3=C(CCCC3=O)NC3=C2S(=O)(=O)CC3)cc1[N+](=O)[O-] | 2290 nM |  | 
O=C1CCC2=C1C(c1ccc(Br)s1)C1=C(CCS1(=O)=O)N2 (configuration not stated) | 1860 nM |  | 
CC1(C)CC(=O)C2=C(C1)NC1=C([C@@H]2c2ccc(F)c(Br)c2)S(=O)(=O)CC1 | 17800 nM |  | 
O=C1CCCC2=C1[C@H](c1cccc(Br)c1)C1=C(CCS1(=O)=O)N2 | 1510 nM |  | 
CCC(C)(C)NC(=NC#N)Nc1cccnc1 | 44.7 nM | 85.1 nM | EC50 [3]: 21.9 nM
CC1(C)CCC(=O)C2=C1NC1=C([C@H]2c2ccc(F)c(Br)c2)S(=O)(=O)CC1 | 631 nM | 2690 nM | 
N#Cc1cccc(C2C3=C(CCC3=O)NC3=C2S(=O)(=O)CC3)n1 (configuration not stated) | > 10000 nM |  | 
O=S1(=O)CCC2=C1C(c1ccc(F)c(Br)c1)C=C(C(F)(F)F)N2 (configuration not stated) | 447 nM | 2240 nM | 
O=C1CCCC2=C1[C@H](c1ccc3nonc3c1)C1=C(CCS1(=O)=O)N2 | 214 nM | 2340 nM | 
O=C1CCCC2=C1[C@H](c1ccc3nsnc3c1)C1=C(CCS1(=O)=O)N2 | 2400 nM |  | 

Now from value to compound, other results behind:

EC50 [1] | EC50 [2] | SMILES | other results
21.9 nM | 309 nM | Cc1ccc([C@H]2C3=C(CCCC3=O)NC3=C2S(=O)(=O)CC3)cc1I | 
1050 nM |  | CC(=O)c1cc([C@H]2C3=C(CCCC3=O)NC3=C2S(=O)(=O)CC3)ccc1F | 
219 nM | 9550 nM | O=C1CCCC2=C1[C@H](c1ccc(C(F)(F)F)c(Br)c1)C1=C(CCS1(=O)=O)N2 | 
182 nM | 110 nM | Cc1ccc([C@H]2C3=C(CCCC3=O)NC3=C2S(=O)(=O)CC3)cc1Br | 
123 nM | 234 nM | O=C1CCCC2=C1[C@H](c1ccc(F)c(Br)c1)C1=C(CCS1(=O)=O)N2 | EC50 [3]: 22.9 nM; Delta HR (Sus scrofa [6]): 6.2%; Delta HR (Sus scrofa [7]): 3.5%; Delta HR (Sus scrofa [8]): 56%; Delta MAP (Sus scrofa [9]): -5.4%; Delta MAP (Sus scrofa [10]): -6.9%; Delta MAP (Sus scrofa [11]): -27%; Selectivity [4]: 10
269 nM | 331 nM | O=C1CCCC2=C1[C@H](c1ccc(Cl)c(Cl)c1)C1=C(CCS1(=O)=O)N2 | 
43.7 nM |  | O=C1CCCC2=C1[C@@H](c1ccc(F)c(Br)c1)C1=C(CCS1(=O)=O)N2 | EC50 [3]: 12.6 nM; EC50 [12]: 69.2 nM; Selectivity [4]: 5.5
55 nM | 537 nM | O=C1CCCC2=C1[C@H](c1ccc(Br)c(Br)c1)C1=C(CCS1(=O)=O)N2 | 
155 nM | 977 nM | O=C1CCCC2=C1[C@H](c1ccc(F)c(C(F)(F)F)c1)C1=C(CCS1(=O)=O)N2 | 
2820 nM |  | Cc1cc([C@H]2C3=C(CCCC3=O)NC3=C2S(=O)(=O)CC3)ccc1F | 
